Results: ChEMBL document CHEMBL1138520, “Molecular and conformational determinants of pituitary adenylate cyclase-activating polypeptide (PACAP) for activation of the PAC1 receptor” (J Med Chem, 2009)
Where a SMILES comes first, the peptide text is derived from it. [ ]: non-standard residue; d: D form. ξ: configuration not given here. ξTic = O=C(O)C1Cc2ccccc2CN1

Legend:
[1] = target: T1, Pituitary adenylate cyclase-activating polypeptide type I receptor (Homo sapiens, UniProt P41586); experiment: Displacement of [125I]Ac-PACAP27 from human recombinant PAC1 receptor expressed in CHO cells by gamma- counter; format: cell-based
Target sequence in this assay (P41586 whole entry): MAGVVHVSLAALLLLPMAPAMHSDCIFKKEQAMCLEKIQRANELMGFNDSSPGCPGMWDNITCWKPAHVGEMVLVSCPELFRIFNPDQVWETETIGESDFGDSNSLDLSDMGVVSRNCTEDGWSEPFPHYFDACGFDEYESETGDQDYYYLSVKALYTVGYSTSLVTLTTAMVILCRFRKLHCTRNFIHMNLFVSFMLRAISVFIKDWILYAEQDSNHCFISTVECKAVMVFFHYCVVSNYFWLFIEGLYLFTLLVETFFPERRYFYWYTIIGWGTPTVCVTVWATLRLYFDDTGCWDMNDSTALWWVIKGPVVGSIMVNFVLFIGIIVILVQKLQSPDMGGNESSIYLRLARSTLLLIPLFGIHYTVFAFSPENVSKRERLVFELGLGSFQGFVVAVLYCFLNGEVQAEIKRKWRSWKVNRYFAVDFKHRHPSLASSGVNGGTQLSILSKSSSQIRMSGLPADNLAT

[2] = target: T1, Pituitary adenylate cyclase-activating polypeptide type I receptor; experiment: Agonist activity at human recombinant PAC1 receptor expressed in CHO cells assessed as PACAP38-induced calcium mobilization by FLIPR assay; format: functional, cell-based
Outline: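 CHO cells stably expressing recombinant human PAC1, plated 24 h before assay, loaded with fluo-4 AM for 60 min at 37 °C in the dark, then rinsed into HBSS for 15 min at 37 °C. EC50 and efficacy came from nonlinear regression; 4-10 independent assays in duplicate.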
Target sequence in this assay (P41586 whole entry): as above

[3] = target: T1, Pituitary adenylate cyclase-activating polypeptide type I receptor; experiment: Agonist activity at human recombinant PAC1 receptor expressed in CHO cells assessed as PACAP38-induced calcium mobilization by FLIPR assay relative to PACAP38; format: functional, cell-based
Outline: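 CHO cells stably expressing recombinant human PAC1, plated 24 h before assay, loaded with fluo-4 AM for 60 min at 37 °C in the dark, then rinsed into HBSS for 15 min at 37 °C. Peptide was added 18 s into a 150 s read (ex 480/em 525 nm), at final concentrations of 1 × 10-12 to 1 × 10^-5 M. Response was normalised to 1 × 10^-5 M PACAP38 on each plate. EC50 and efficacy came from nonlinear regression; 4-10 independent assays in duplicate.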
Target sequence in this assay (P41586 21-468 limits assumed): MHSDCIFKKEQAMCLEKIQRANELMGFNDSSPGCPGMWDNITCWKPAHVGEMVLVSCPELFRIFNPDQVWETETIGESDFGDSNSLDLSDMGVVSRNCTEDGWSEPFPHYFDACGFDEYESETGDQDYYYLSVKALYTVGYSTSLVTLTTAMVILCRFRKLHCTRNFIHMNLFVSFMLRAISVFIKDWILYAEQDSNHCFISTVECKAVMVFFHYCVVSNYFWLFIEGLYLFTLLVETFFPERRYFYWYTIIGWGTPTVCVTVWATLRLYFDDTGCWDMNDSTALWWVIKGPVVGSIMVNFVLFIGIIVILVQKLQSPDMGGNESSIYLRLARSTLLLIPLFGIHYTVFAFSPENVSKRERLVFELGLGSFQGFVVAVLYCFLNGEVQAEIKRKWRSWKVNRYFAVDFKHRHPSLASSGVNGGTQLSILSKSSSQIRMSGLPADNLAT

| SMILES | IC50 [1] [nM] | EC50 [2] [nM] | Emax [3] [%] |
| --- | --- | --- | --- |
| CC[C@H](C)[C@H](NC(=O)CNC(=O)[C@H](CC(N)=O)NC(=O)[C@H](CO)NC(=O)[C@@H](N)Cc1cnc[nH]1)C(=O)N[C@@H](Cc1ccccc1)C(=O)N[C@H](C(=O)N[C@@H](CC(=O)O)C(=O)N[C@@H](CO)C(=O)N[C@@H](Cc1ccc(O)cc1)C(=O)N[C@@H](CO)C(=O)N[C@@H](CCCNC(=N)N)C(=O)N[C@@H](Cc1ccc(O)cc1)C(=O)N[C@@H](CCCNC(=N)N)C(=O)N[C@@H](CCCCN)C(=O)N[C@@H](CCC(N)=O)C(=O)N[C@@H](CCSC)C(=O)N[C@@H](C)C(=O)N[C@H](C(=O)N[C@@H](CCCCN)C(=O)N[C@@H](CCCCN)C(=O)N[C@@H](Cc1ccc(O)cc1)C(=O)N[C@@H](CC(C)C)C(=O)N[C@@H](C)C(=O)N[C@@H](C)C(=O)N[C@H](C(=O)N[C@@H](CC(C)C)C(=O)NCC(=O)N[C@@H](CCCCN)C(=O)N[C@@H](CCCNC(=N)N)C(=O)N[C@@H](Cc1ccc(O)cc1)C(=O)N[C@@H](CCCCN)C(=O)N[C@@H](CCC(N)=O)C(=O)N[C@@H](CCCNC(=N)N)C(=O)N[C@H](C(=O)N[C@@H](CCCCN)C(=O)N[C@@H](CC(N)=O)C(=O)N[C@@H](CCCCN)C(N)=O)C(C)C)C(C)C)C(C)C)[C@@H](C)O (H-HSNGIFTDSYSRYRKQMAVKKYLAAVLGKRYKQRVKNK-NH2) | 9.2 | 52.2 | 22.1 |
| CSCC[C@H](NC(=O)[C@H](CCC(N)=O)NC(=O)[C@H](CCCCN)NC(=O)[C@H](CCCNC(=N)N)NC(=O)[C@H](Cc1ccc(O)cc1)NC(=O)[C@H](CCCNC(=N)N)NC(=O)[C@H](CO)NC(=O)[C@H](Cc1ccc(O)cc1)NC(=O)[C@H](CO)NC(=O)[C@H](CC(=O)O)NC(=O)[C@@H](NC(=O)[C@H](Cc1ccccc1)NC(=O)[C@H](CC(C)C)N1CC[C@H](NC(=O)[C@H](CC(=O)O)NC(=O)[C@H](CO)NC(=O)[C@@H](N)Cc2cnc[nH]2)C1=O)[C@@H](C)O)C(=O)N[C@@H](C)C(=O)N[C@H](C(=O)N[C@@H](CCCCN)C(=O)N[C@@H](CCCCN)C(=O)N[C@@H](Cc1ccc(O)cc1)C(=O)N[C@@H](CC(C)C)C(=O)N[C@@H](C)C(=O)N[C@@H](C)C(=O)N[C@H](C(=O)N[C@@H](CC(C)C)C(N)=O)C(C)C)C(C)C | 1980 | 1030 | 54.1 |
| CC[C@H](C)[C@H](NC(=O)CNC(=O)[C@H](CC(=O)O)NC(=O)[C@H](CO)NC(=O)[C@@H](N)Cc1cnc[nH]1)C(=O)N1Cc2ccccc2CC1C(=O)N[C@H](C(=O)N[C@@H](CC(=O)O)C(=O)N[C@@H](CO)C(=O)N[C@@H](Cc1ccc(O)cc1)C(=O)N[C@@H](CO)C(=O)N[C@@H](CCCNC(=N)N)C(=O)N[C@@H](Cc1ccc(O)cc1)C(=O)N[C@@H](CCCNC(=N)N)C(=O)N[C@@H](CCCCN)C(=O)N[C@@H](CCC(N)=O)C(=O)N[C@@H](CCSC)C(=O)N[C@@H](C)C(=O)N[C@H](C(=O)N[C@@H](CCCCN)C(=O)N[C@@H](CCCCN)C(=O)N[C@@H](Cc1ccc(O)cc1)C(=O)N[C@@H](CC(C)C)C(=O)N[C@@H](C)C(=O)N[C@@H](C)C(=O)N[C@H](C(=O)N[C@@H](CC(C)C)C(=O)NCC(=O)N[C@@H](CCCCN)C(=O)N[C@@H](CCCNC(=N)N)C(=O)N[C@@H](Cc1ccc(O)cc1)C(=O)N[C@@H](CCCCN)C(=O)N[C@@H](CCC(N)=O)C(=O)N[C@@H](CCCNC(=N)N)C(=O)N[C@H](C(=O)N[C@@H](CCCCN)C(=O)N[C@@H](CC(N)=O)C(=O)N[C@@H](CCCCN)C(N)=O)C(C)C)C(C)C)C(C)C)[C@@H](C)O (some centres not stated) (H-HSDGI[ξTic]TDSYSRYRKQMAVKKYLAAVLGKRYKQRVKNK-NH2) | 1420 | 4010 | 69.6 |
| CC[C@H](C)[C@H](NC(=O)CNC(=O)[C@H](CC(=O)O)NC(=O)[C@H](CO)NC(=O)[C@@H](N)Cc1cnc[nH]1)C(=O)N[C@@H](Cc1ccccc1)C(=O)N(C)[C@H](C(=O)N[C@@H](CC(=O)O)C(=O)N[C@@H](CO)C(=O)N[C@@H](Cc1ccc(O)cc1)C(=O)N[C@@H](CO)C(=O)N[C@@H](CCCNC(=N)N)C(=O)N[C@@H](Cc1ccc(O)cc1)C(=O)N[C@@H](CCCNC(=N)N)C(=O)N[C@@H](CCCCN)C(=O)N[C@@H](CCC(N)=O)C(=O)N[C@@H](CCSC)C(=O)N[C@@H](C)C(=O)N[C@H](C(=O)N[C@@H](CCCCN)C(=O)N[C@@H](CCCCN)C(=O)N[C@@H](Cc1ccc(O)cc1)C(=O)N[C@@H](CC(C)C)C(=O)N[C@@H](C)C(=O)N[C@@H](C)C(=O)N[C@H](C(=O)N[C@@H](CC(C)C)C(=O)NCC(=O)N[C@@H](CCCCN)C(=O)N[C@@H](CCCNC(=N)N)C(=O)N[C@@H](Cc1ccc(O)cc1)C(=O)N[C@@H](CCCCN)C(=O)N[C@@H](CCC(N)=O)C(=O)N[C@@H](CCCNC(=N)N)C(=O)N[C@H](C(=O)N[C@@H](CCCCN)C(=O)N[C@@H](CC(N)=O)C(=O)N[C@@H](CCCCN)C(N)=O)C(C)C)C(C)C)C(C)C)[C@@H](C)O | 1010 | 1010 | 40 |
| CSCC[C@H](NC(=O)[C@H](CCC(N)=O)NC(=O)[C@H](CCCCN)NC(=O)[C@H](CCCNC(=N)N)NC(=O)[C@H](Cc1ccc(O)cc1)NC(=O)[C@H](CCCNC(=N)N)NC(=O)[C@H](CO)NC(=O)[C@H](Cc1ccc(O)cc1)NC(=O)[C@H](CO)NC(=O)[C@H](CC(=O)O)NC(=O)[C@@H](NC(=O)[C@H](Cc1ccccc1)NC(=O)[C@H](C)NC(=O)CNC(=O)[C@H](CC(=O)O)NC(=O)[C@H](CO)NC(=O)[C@@H](N)Cc1cnc[nH]1)[C@@H](C)O)C(=O)N[C@@H](C)C(=O)N[C@H](C(=O)N[C@@H](CCCCN)C(=O)N[C@@H](CCCCN)C(=O)N[C@@H](Cc1ccc(O)cc1)C(=O)N[C@@H](CC(C)C)C(=O)N[C@@H](C)C(=O)N[C@@H](C)C(=O)N[C@H](C(=O)N[C@@H](CC(C)C)C(=O)NCC(=O)N[C@@H](CCCCN)C(=O)N[C@@H](CCCNC(=N)N)C(=O)N[C@@H](Cc1ccc(O)cc1)C(=O)N[C@@H](CCCCN)C(=O)N[C@@H](CCC(N)=O)C(=O)N[C@@H](CCCNC(=N)N)C(=O)N[C@H](C(=O)N[C@@H](CCCCN)C(=O)N[C@@H](CC(N)=O)C(=O)N[C@@H](CCCCN)C(N)=O)C(C)C)C(C)C)C(C)C (H-HSDGAFTDSYSRYRKQMAVKKYLAAVLGKRYKQRVKNK-NH2) | 34.4 | 9.6 | 88.3 |

Further lines, results first:

| IC50 [1] [nM] | EC50 [2] [nM] | Emax [3] [%] | SMILES |
| --- | --- | --- | --- |
| 10.8 | 8.75 | 112 | CC[C@H](C)[C@H](NC(=O)CNC(=O)[C@H](CC(=O)O)NC(=O)[C@H](CO)NC(=O)[C@@H](N)Cc1cnc[nH]1)C(=O)N[C@@H](Cc1ccccc1)C(=O)N[C@@H](C)C(=O)N[C@@H](CC(=O)O)C(=O)N[C@@H](CO)C(=O)N[C@@H](Cc1ccc(O)cc1)C(=O)N[C@@H](CO)C(=O)N[C@@H](CCCNC(=N)N)C(=O)N[C@@H](Cc1ccc(O)cc1)C(=O)N[C@@H](CCCNC(=N)N)C(=O)N[C@@H](CCCCN)C(=O)N[C@@H](CCC(N)=O)C(=O)N[C@@H](CCSC)C(=O)N[C@@H](C)C(=O)N[C@H](C(=O)N[C@@H](CCCCN)C(=O)N[C@@H](CCCCN)C(=O)N[C@@H](Cc1ccc(O)cc1)C(=O)N[C@@H](CC(C)C)C(=O)N[C@@H](C)C(=O)N[C@@H](C)C(=O)N[C@H](C(=O)N[C@@H](CC(C)C)C(N)=O)C(C)C)C(C)C |
| 602 | 538 | 18.4 | CC[C@H](C)[C@H](NC(=O)CNC(=O)[C@H](C)NC(=O)[C@H](CO)NC(=O)[C@@H](N)Cc1cnc[nH]1)C(=O)N[C@@H](Cc1ccccc1)C(=O)N[C@H](C(=O)N[C@@H](CC(=O)O)C(=O)N[C@@H](CO)C(=O)N[C@@H](Cc1ccc(O)cc1)C(=O)N[C@@H](CO)C(=O)N[C@@H](CCCNC(=N)N)C(=O)N[C@@H](Cc1ccc(O)cc1)C(=O)N[C@@H](CCCNC(=N)N)C(=O)N[C@@H](CCCCN)C(=O)N[C@@H](CCC(N)=O)C(=O)N[C@@H](CCSC)C(=O)N[C@@H](C)C(=O)N[C@H](C(=O)N[C@@H](CCCCN)C(=O)N[C@@H](CCCCN)C(=O)N[C@@H](Cc1ccc(O)cc1)C(=O)N[C@@H](CC(C)C)C(=O)N[C@@H](C)C(=O)N[C@@H](C)C(=O)N[C@H](C(=O)N[C@@H](CC(C)C)C(N)=O)C(C)C)C(C)C)[C@@H](C)O |
| 9.1 | 20.8 | 105 | CC[C@H](C)[C@H](NC(=O)[C@H](C)NC(=O)[C@H](CC(=O)O)NC(=O)[C@H](CO)NC(=O)[C@@H](N)Cc1cnc[nH]1)C(=O)N[C@@H](Cc1ccccc1)C(=O)N[C@H](C(=O)N[C@@H](CC(=O)O)C(=O)N[C@@H](CO)C(=O)N[C@@H](Cc1ccc(O)cc1)C(=O)N[C@@H](CO)C(=O)N[C@@H](CCCNC(=N)N)C(=O)N[C@@H](Cc1ccc(O)cc1)C(=O)N[C@@H](CCCNC(=N)N)C(=O)N[C@@H](CCCCN)C(=O)N[C@@H](CCC(N)=O)C(=O)N[C@@H](CCSC)C(=O)N[C@@H](C)C(=O)N[C@H](C(=O)N[C@@H](CCCCN)C(=O)N[C@@H](CCCCN)C(=O)N[C@@H](Cc1ccc(O)cc1)C(=O)N[C@@H](CC(C)C)C(=O)N[C@@H](C)C(=O)N[C@@H](C)C(=O)N[C@H](C(=O)N[C@@H](CC(C)C)C(N)=O)C(C)C)C(C)C)[C@@H](C)O |
| 7.9 | 7.7 | 108 | CC[C@H](C)[C@H](NC(=O)CNC(=O)[C@H](CC(=O)O)NC(=O)[C@H](CO)NC(=O)[C@@H](N)Cc1cnc[nH]1)C(=O)N[C@@H](Cc1ccc(O)cc1)C(=O)N[C@H](C(=O)N[C@@H](CC(=O)O)C(=O)N[C@@H](CO)C(=O)N[C@@H](Cc1ccc(O)cc1)C(=O)N[C@@H](CO)C(=O)N[C@@H](CCCNC(=N)N)C(=O)N[C@@H](Cc1ccc(O)cc1)C(=O)N[C@@H](CCCNC(=N)N)C(=O)N[C@@H](CCCCN)C(=O)N[C@@H](CCC(N)=O)C(=O)N[C@@H](CCSC)C(=O)N[C@@H](C)C(=O)N[C@H](C(=O)N[C@@H](CCCCN)C(=O)N[C@@H](CCCCN)C(=O)N[C@@H](Cc1ccc(O)cc1)C(=O)N[C@@H](CC(C)C)C(=O)N[C@@H](C)C(=O)N[C@@H](C)C(=O)N[C@H](C(=O)N[C@@H](CC(C)C)C(N)=O)C(C)C)C(C)C)[C@@H](C)O |
